Tests used:
[1] = Inhibition of SARS CoV-2 3C like protease using FAM-SAVLQ/SG-QLX520 as substrate pretreated for 1 hr followed by substrate addition and measured after 1 hr by FRET assay; design: species or system Severe acute respiratory syndrome coronavirus 2
In short: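 SARS-CoV-2 3CLpro was expressed from pET-28a(+). It was preincubated with serial compound dilutions at 37°C for 1 h in 20 mM HEPES pH 8, 200 mM NaCl, 0.4 mM EDTA, 60% glycerol and 6 mM DTT. IC50 came from a variable-slope fit, averaging at least two determinations.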

[2] = Inhibition of MERS CoV 3C like protease using FAM-SAVLQ/SG-QLX520 as substrate pretreated for 30 mins followed by substrate addition and measured after 1 hr by FRET assay; design: species or system Middle East respiratory syndrome-related coronavirus
[3] = Inhibition of SARS CoV-2 3C like protease expressed in HEK293T cells transfected with pGlo-VRLQS incubated for 6 hrs by firefly/renilla luciferase reporter assay; format: cell-based; conditions: Severe acute respiratory syndrome coronavirus 2, HEK-293T
In short: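 HEK293T cells, one day old, were co-transfected with pR-SARS-CoV-2 3CLpro (3CLpro gene in a PRRSV replicon, between ORF1b and 2a) and pGlo-VRLQS (caged firefly luciferase with a VRLQS cleavage site, plus Renilla control). C145A-mutant and mock transfections served as negative controls. Next morning, serial compound dilutions were added for 6 h at 37 C. Read-out was the firefly/Renilla ratio, and EC50 came from a variable-slope fit.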

HEK-293T = assay: Cytotoxicity against HEK293T cells assessed as reduction in cell viability measured after 72 hrs by CytoTox 96 nonradioactive cytotoxicity assay; format: cell-based; conditions: human
In short: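 HEK293T cells were exposed to compound at 1 to 100 μM for 72 h. Cytotoxicity was read with a CytoTox 96 nonradioactive kit, and CC50 was fitted with a variable-slope curve.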

SARS-CoV-2 = assay: Antiviral activity against SARS CoV-2 infected in African green monkey Vero cells assessed as inhibition of viral replication incubated for 48 to 72 hrs by plaque reduction assay; format: functional, organism-based; conditions: Severe acute respiratory syndrome coronavirus 2, Vero

SMILES | IC50 [1] [nM] | IC50 [2] [nM] | EC50 [3] [nM] | CC50 (HEK-293T) [nM] | EC50 (SARS-CoV-2) [nM]
CC(C)C[C@H](NC(=O)OC1CCC(C)(C)CC1)C(=O)N[C@@H](C[C@@H]1CCNC1=O)C(O)S(=O)(=O)O (some centres not stated) | 240 | 120 | 1670 | > 100000 | –
CC(C)C[C@H](NC(=O)OCC1CCC(F)(F)CC1)C(=O)N[C@H](C=O)C[C@@H]1CCNC1=O | – | 80 | – | – | –
CC(C)C[C@H](NC(=O)O[C@H]1CC[C@H](c2ccccc2)CC1)C(=O)N[C@H](C=O)C[C@@H]1CCNC1=O | 220 | – | – | – | –
[2H]C([2H])(OC(=O)N[C@@H](CC(C)C)C(=O)N[C@@H](C[C@@H]1CCNC1=O)C(O)S(=O)(=O)[O-])[C@H]1CC[C@H](CCC)CC1.[Na+] (some centres not stated) | 330 | – | – | – | –
CC(C)C[C@H](NC(=O)OC(Cc1ccccc1)c1ccccc1)C(=O)N[C@@H](C[C@@H]1CCNC1=O)C(O)S(=O)(=O)O (some centres not stated) | 310 | – | – | – | –
CC(C)C[C@H](NC(=O)OC1CCC(C)(C)CC1)C(=O)N[C@H](C=O)C[C@@H]1CCNC1=O | 250 | 120 | 3480 | > 100000 | –
CC(C)C[C@H](NC(=O)OCc1ccccc1)C(=O)N[C@@H](C[C@@H]1CCNC1=O)C(O)S(=O)(=O)O (some centres not stated) | – | – | – | – | 230
[2H]C([2H])(OC(=O)N[C@@H](CC(C)C)C(=O)N[C@@H](C[C@@H]1CCNC1=O)C(O)S(=O)(=O)[O-])c1c(F)c(F)c(F)c(F)c1F.[Na+] (some centres not stated) | 600 | – | – | – | –
CCC[C@H]1CC[C@H](OC(=O)N[C@@H](CC(C)C)C(=O)N[C@H](C=O)C[C@@H]2CCNC2=O)CC1 | 250 | – | – | – | –
[2H]C([2H])(OC(=O)N[C@@H](CC(C)C)C(=O)N[C@@H](C[C@@H]1CCNC1=O)C(O)S(=O)(=O)[O-])c1ccc(F)cc1.[Na+] (some centres not stated) | 320 | – | – | – | –
CC(C)C[C@H](NC(=O)O[C@H]1CC[C@H](c2ccccc2)CC1)C(=O)N[C@@H](C[C@@H]1CCNC1=O)C(O)S(=O)(=O)O (some centres not stated) | 230 | – | – | – | –
CCCC(OC(=O)N[C@@H](CC(C)C)C(=O)N[C@@H](C[C@@H]1CCNC1=O)C(O)S(=O)(=O)O)c1ccccc1 (some centres not stated) | 210 | 130 | 3720 | > 100000 | –
CC(C)C[C@H](NC(=O)OCc1ccc(F)cc1)C(=O)N[C@@H](C[C@@H]1CCNC1=O)C(O)S(=O)(=O)O (some centres not stated) | 400 | – | – | – | –
CC(C)C[C@H](NC(=O)OCc1cccc(F)c1)C(=O)N[C@H](C=O)C[C@@H]1CCNC1=O | 350 | 70 | 5280 | > 100000 | –
CC(C)C[C@H](NC(=O)OC[C@H]1CC[C@H](C(F)(F)F)CC1)C(=O)N[C@H](C=O)C[C@@H]1CCNC1=O | 250 | – | – | – | –
CC(C)C[C@H](NC(=O)OC(C)(C)C1CCC(F)(F)CC1)C(=O)N[C@H](C=O)C[C@@H]1CCNC1=O | 1200 | – | – | – | –
CC(C)C[C@H](NC(=O)OC(Cc1ccccc1)C1CCC(F)(F)CC1)C(=O)N[C@H](C=O)C[C@@H]1CCNC1=O (some centres not stated) | 310 | 100 | 2950 | > 100000 | –
CC(C)C[C@H](NC(=O)OCc1ccccc1F)C(=O)N[C@@H](C[C@@H]1CCNC1=O)C(O)S(=O)(=O)O (some centres not stated) | 380 | – | – | – | –
CC(C)C[C@H](NC(=O)OC[C@H]1CC[C@H](C(F)(F)F)CC1)C(=O)N[C@@H](C[C@@H]1CCNC1=O)C(O)S(=O)(=O)O (some centres not stated) | 190 | – | – | – | –
CC(C)C[C@H](NC(=O)OCc1c(F)c(F)c(F)c(F)c1F)C(=O)N[C@H](C=O)C[C@@H]1CCNC1=O | – | 50 | 3270 | > 100000 | –
CC(C)C[C@H](NC(=O)OC[C@H]1CC[C@@H](C(F)(F)F)CC1)C(=O)N[C@H](C=O)C[C@@H]1CCNC1=O | 230 | – | – | – | –
CCC[C@H]1CC[C@H](COC(=O)N[C@@H](CC(C)C)C(=O)N[C@@H](C[C@@H]2CCNC2=O)C(O)S(=O)(=O)O)CC1 (some centres not stated) | 200 | 110 | 4430 | 44000 | –
CC(C)C[C@H](NC(=O)OC(C)(C)C1CCC(F)(F)CC1)C(=O)N[C@@H](C[C@@H]1CCNC1=O)C(O)S(=O)(=O)O (some centres not stated) | 1250 | – | – | – | –
CC(C)C[C@H](NC(=O)OC[C@H]1CC[C@@H](C(F)(F)F)CC1)C(=O)N[C@@H](C[C@@H]1CCNC1=O)C(O)S(=O)(=O)O (some centres not stated) | 200 | – | – | – | –

SMILES | IC50 [1] [nM] | IC50 [2] [nM] | EC50 [3] [nM] | CC50 (HEK-293T) [nM] | EC50 (SARS-CoV-2) [nM]
CC(C)C[C@H](NC(=O)OCC1CCC(F)(F)CC1)C(=O)N[C@@H](C[C@@H]1CCNC1=O)C(O)S(=O)(=O)O (some centres not stated) | – | 100 | – | – | –
CC(C)C[C@H](NC(=O)O[C@H]1CC[C@H](C(C)C)CC1)C(=O)N[C@@H](C[C@@H]1CCNC1=O)C(O)S(=O)(=O)O (some centres not stated) | 240 | – | – | – | –
[2H]C([2H])(OC(=O)N[C@@H](CC(C)C)C(=O)N[C@H](C=O)C[C@@H]1CCNC1=O)c1ccc(F)cc1 | 390 | – | – | – | –
CC(C)C[C@H](NC(=O)OC(c1ccccc1)C1CCC(F)(F)CC1)C(=O)N[C@H](C=O)C[C@@H]1CCNC1=O (some centres not stated) | 130 | 40 | 1030 | > 100000 | –
[2H]C([2H])(OC(=O)N[C@@H](CC(C)C)C(=O)N[C@@H](C[C@@H]1CCNC1=O)C(O)S(=O)(=O)[O-])C1CCC(F)(F)CC1.[Na+] (some centres not stated) | 210 | – | – | – | –
CC(C)C[C@H](NC(=O)OC(Cc1ccccc1)c1ccccc1)C(=O)N[C@H](C=O)C[C@@H]1CCNC1=O (some centres not stated) | 500 | – | – | – | –
CC(C)C[C@H](NC(=O)OC(c1ccccc1)C1CCC(F)(F)CC1)C(=O)N[C@@H](C[C@@H]1CCNC1=O)C(O)S(=O)(=O)O (some centres not stated) | 170 | 50 | 1450 | > 100000 | 700
[2H]C([2H])(OC(=O)N[C@@H](CC(C)C)C(=O)N[C@H](C=O)C[C@@H]1CCNC1=O)[C@H]1CC[C@H](CCC)CC1 | 330 | – | – | – | –
CC(C)C[C@H](NC(=O)OCc1ccccc1F)C(=O)N[C@H](C=O)C[C@@H]1CCNC1=O | 340 | – | – | – | –
CCCC(OC(=O)N[C@@H](CC(C)C)C(=O)N[C@H](C=O)C[C@@H]1CCNC1=O)c1ccccc1 (some centres not stated) | 330 | 80 | 2390 | > 100000 | –
CC(C)C[C@H](NC(=O)OCc1cccc(F)c1)C(=O)N[C@@H](C[C@@H]1CCNC1=O)C(O)S(=O)(=O)O (some centres not stated) | 360 | 70 | 3400 | > 100000 | –
[2H]C([2H])(OC(=O)N[C@@H](CC(C)C)C(=O)N[C@H](C=O)C[C@@H]1CCNC1=O)c1c(F)c(F)c(F)c(F)c1F | 470 | – | – | – | –
CCCCC(OC(=O)N[C@@H](CC(C)C)C(=O)N[C@H](C=O)C[C@@H]1CCNC1=O)C1CCC(F)(F)CC1 (some centres not stated) | 190 | – | – | – | –
CCC[C@H]1CC[C@H](OC(=O)N[C@@H](CC(C)C)C(=O)N[C@@H](C[C@@H]2CCNC2=O)C(O)S(=O)(=O)O)CC1 (some centres not stated) | 190 | – | – | – | –
CC(C)C[C@H](NC(=O)OC(C)C1CCC(F)(F)CC1)C(=O)N[C@@H](C[C@@H]1CCNC1=O)C(O)S(=O)(=O)O (some centres not stated) | 260 | – | – | – | –
CCCC[C@H]1CC[C@H](OC(=O)N[C@@H](CC(C)C)C(=O)N[C@@H](C[C@@H]2CCNC2=O)C(O)S(=O)(=O)O)CC1 (some centres not stated) | – | 150 | 4230 | 58000 | 850
CC(C)C[C@H](NC(=O)O[C@H]1CC[C@H](C(C)C)CC1)C(=O)N[C@H](C=O)C[C@@H]1CCNC1=O | 240 | – | – | – | –
CC(C)C[C@H](NC(=O)OCc1c(F)c(F)c(F)c(F)c1F)C(=O)N[C@@H](C[C@@H]1CCNC1=O)C(O)S(=O)(=O)O (some centres not stated) | – | 80 | 4840 | > 100000 | –
CC(C)C[C@H](NC(=O)OC(C)C1CCC(F)(F)CC1)C(=O)N[C@H](C=O)C[C@@H]1CCNC1=O (some centres not stated) | 260 | – | – | – | –
CCCCC(OC(=O)N[C@@H](CC(C)C)C(=O)N[C@@H](C[C@@H]1CCNC1=O)C(O)S(=O)(=O)O)C1CCC(F)(F)CC1 (some centres not stated) | 270 | – | – | – | –
CCCC[C@H]1CC[C@H](OC(=O)N[C@@H](CC(C)C)C(=O)N[C@H](C=O)C[C@@H]2CCNC2=O)CC1 | 170 | 120 | 4840 | 55000 | –
CC(C)C[C@H](NC(=O)OC(Cc1ccccc1)C1CCC(F)(F)CC1)C(=O)N[C@@H](C[C@@H]1CCNC1=O)C(O)S(=O)(=O)O (some centres not stated) | 290 | 140 | 3500 | > 100000 | –
CC(C)C[C@H](NC(=O)OCc1ccc(F)cc1)C(=O)N[C@H](C=O)C[C@@H]1CCNC1=O | 390 | – | – | – | –

Source: ChEMBL document CHEMBL5029188
